Data reported in publication PMC4048812 (The Biochemical journal, 2013).
Values joined by “and” are separate entries in the source; they are usually repeats but may differ in a detail not shown here. Identical values can stand only once. “Also recorded” adds a separate entry of the source. Where no end group is shown, it is not given here.

Experiments:
[1] = test system: EGFR; conditions: ref [16],[17]; cited from earlier work
[2] = biological target: T1, EGFR kinase domain (Homo sapiens, UniProt P00533); test: Radiometric kinase assay of Tail Peptide A phosphorylation; assay type: biochemical
Summary of the method: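 Buffer was 15 mM Tris pH 7.5, 0.02% v/v polysorbate 20, 10 mM MgCl2. A non-phosphorylatable test peptide (substrate Tyr→Ala) was added at varied concentrations. After 10 min at room temperature, reactions were quenched with 0.5% v/v phosphoric acid, spotted on phosphocellulose filters, washed, and scintillation-counted (four replicate filters).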

[3] = test system: I682Q EGFR kinase domain; test: Transmission electron microscopy with I682Q EGFR kinase domain; conditions: different concentrations of Peptide C; 2 μM I682Q EGFR kinase domain; TEM
Summary of the method: (§1)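 Test peptide at varied concentrations, without or with 2 μM wild-type or I682Q His-tagged EGFR kinase domain (residues 672-998), in 10 mM Tris pH 7.5, 20 mM NaCl, 0.02% v/v polysorbate 20. Samples were incubated about 10 min at room temperature, then adsorbed onto Formvar carbon-coated copper grids. Grids were negatively stained with three applications of 1% w/v uranyl acetate and imaged by transmission electron microscopy.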

[4] = biological target: T1, EGFR kinase domain; test: Immunoblot analysis of EGFR kinase domain autophosphorylation; assay type: biochemical; conditions: 0-60 μM Peptide C; 800 nM EGFR kinase domain; 500 μM ATP; pH 7.5; 1 minute; room temperature; minimum of three replicates
[5] = test system: wild type EGFR kinase domain; test: Transmission electron microscopy with wild type EGFR kinase domain; conditions: TEM
Summary of the method: as §1

[6] = test system: EGFR; conditions: reported value, cited from earlier work
[7] = test system: I682Q EGFR kinase domain; test: Enzyme-coupled kinase assay, I682Q mutant alone; assay type: biochemical; conditions: 2 μM kinase domain; titration of Peptide C; 500 μM ATP; pH 7.5; room temperature
Summary of the method: (§2)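 Spectrophotometric enzyme-coupled kinase assay using N-terminally His6-tagged EGFR kinase domain (residues 672-998); mutants were made by site-directed mutagenesis and sequence-confirmed. Total kinase domain was 2 μM, with 1 μM of each mutant when paired. The test peptide substrate was titrated with 500 μM ATP in 10 mM MgCl2, 20 mM Tris pH 7.5 at room temperature. Specific rates came from at least triplicates; for pairs, Hill coefficients came from variable-slope log(agonist)-response fits.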

[8] = Transmission electron microscopy of Peptide C alone; assay type: physicochemical; conditions: 20, 40 and 80 μM, TEM
Summary of the method: as §1

[9] = biological target: EGFR kinase domain (residues 672-998) (Homo sapiens, UniProt P00533); test: Enzyme-coupled kinase assay, wild type EGFR kinase domain; assay type: biochemical
[10] = test system: V924R EGFR kinase domain; test: Enzyme-coupled kinase assay, V924R mutant alone; assay type: biochemical; conditions: 2 μM kinase domain; titration of Peptide C; 500 μM ATP; pH 7.5; room temperature
Summary of the method: as §2

[11] = biological target: I682Q and V924R EGFR kinase domains (Homo sapiens, UniProt P00533, V948R); test: Enzyme-coupled kinase assay, pair I682Q and V924R; assay type: biochemical; conditions: 1 μM each
Summary of the method: as §2

[12] = biological target: I682Q/D813N and V924R EGFR kinase domains (Homo sapiens, UniProt P00533, V948R); test: Enzyme-coupled kinase assay, pair I682Q/D813N and V924R; assay type: biochemical; conditions: I682Q/D813N with V924R, 1 μM each; minimum of three replicates
Summary of the method: as §2

[13] = Dynamic light scattering of Peptide C; assay type: physicochemical; conditions: DLS, 25° C
Summary of the method: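 Test peptide at 1 mM, prepared in water, in 20 mM NaCl, or in assay buffer (15 mM Tris pH 7.5, 0.02% v/v polysorbate 20, 20 mM NaCl). DLS was run at 25° C with a 60 mW laser at 15% power and a 90° detection angle. Buffer components were filtered beforehand; the peptide itself was not filtered.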

[14] = Peptide C (2 μM EGFR) vs Tyrsub (8 μM EGFR)

CCCCCCCCCCCCC/C=C/[C@@H](O)[C@@H](N)CO [sphingosine]
aggregation and activation of EGFR [1]: can aggregate and activate EGFR in an apparently cooperative manner

RAHEEIAHFFFAKKK [Peptide C variant]
EC50 [2]: 45 µM

RAHEEIYHFFFAKKK [Peptide C]
appearance with I682Q EGFR kinase domain compared with wild type [3]: appear indistinguishable from wild type | Tyr-845 phosphorylation [4]: increases in a dose-dependent manner | Tyr-974 phosphorylation [4]: same dose-dependent increase in phosphorylation | Tyr-992 phosphorylation [4]: same dose-dependent increase in phosphorylation | small, dispersed EGFR aggregates ([5]; 20 μM Peptide C, 2 μM EGFR kinase domain): also observed | small, dispersed EGFR aggregates ([5]; 80 μM Peptide C, 2 μM EGFR kinase domain): not observed | fibrils and globular aggregates with EGFR kinase domain ([5]; 20 and 80 μM Peptide C, 2 μM EGFR kinase domain, about 10 minutes): forms fibrils in the presence of EGFR; also recorded: Fibrils similar to those formed by Peptide C alone as well as globular aggregates localized near the fibrils are observed | fibril edges with EGFR kinase domain ([5]; Peptide C with 2 μM EGFR kinase domain): the fibril edges are less defined; also recorded: appear less crisp | Km ([6]; ref [5],[9]): 128 µM | catalytic efficiency, kcat/KM, fold higher than for Tail Peptide A ([6]; ref [9]): ~ 26 fold | activating properties with I682Q alone [7]: entirely abrogated | fibril length ([8]; 10 mM Tris, pH 7.5, 20 mM NaCl, 0.02% polysorbate 20): several hundreds | dependence of fibril morphology on concentration [8]: appears to be independent of Peptide C concentration | globular aggregates [8]: Globular aggregates closely associated with the fibrils are also observed | kcat, fold higher than for Tail Peptide A ([9]; Peptide C (2 μM EGFR) vs Tail Peptide A (8 μM EGFR)): roughly eight | catalytic efficiency (kcat/KM), fold higher than for Tyrsub [9, 14]: ~760 fold | kcat, fold higher than for Tyrsub [9, 14]: roughly eight | Hill coefficient (nH) ([9]; wild type kinase domain, 2 μM, 500 μM ATP, pH 7.5, room temperature, Hill equation fit, minimum of three replicates): ~ 2.8 and ~3 | activating properties with V924R alone [10]: entirely abrogated | catalysis relative to wild type kinase domain ([11]; I682Q and V924R combined, 500 μM ATP, pH 7.5, room temperature): about 60% | Hill coefficient (nH) ([11]; I682Q with V924R, minimum of three replicates): ~ 3.0 | Hill coefficient (nH) [12]: ~ 2.5 | aggregation ([13]; 1 mM in 20 mM sodium chloride): aggregation to an intermediate degree between the aqueous solution and the buffered samples | aggregation ([13]; 1 mM in water): limited aggregation | hydrodynamic radius ([13]; 1 mM in water, polydisperse distribution): 1-10 nm

poly-arginine
aggregation and activation of EGFR [1]: can aggregate and activate EGFR in an apparently cooperative manner

poly-lysine
aggregation and activation of EGFR [1]: can aggregate and activate EGFR in an apparently cooperative manner

protamine
aggregation and activation of EGFR [1]: can aggregate and activate EGFR in an apparently cooperative manner
